Source: PubChem BioAssay (several laboratories)
This is a sample that favours compounds with a hit; in the whole collection about 1.5% have one here.
MT1-MMP act inh = inhibitors of human MT1-MMP activation. P50281. HT1080 RFP-PRO-GFP cells, GFP/RFP ratio fluorescence, overnight; percent of plate control window, DMSO zero. GFP/RFP ratio change, % at 20 µM. 360,000 compounds, 0.061% hits. AID 651647;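 active means GFP/RFP ratio change of at least 30% with cell ATP level not reduced by more than half and red fluorescence within 50% of control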
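Material: RFP-PRO-GFP reporter HT1080 cells. Dosing: single-point 20 µM compound, 1% DMSO. Controls: DMSO and RFP-L50D-GFP cell wells. Timing: cells overnight before dosing, compound overnight, 37 °C, 5% CO2. Measure: GFP/RFP fluorescence ratio.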
NRP1-CendR mod = alters CendR peptide binding to human NRP-1. O14786. FAM-RPARPAR peptide binding to NRP-1, fluorescence polarization. inhibition, % at 25 µM. 360,000 compounds, 0.85% hits. AID 602438;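 active means inhibition or corrected inhibition above about 18%, plus a signal ratio from 0.5 to 1.5, limit read from the data, passing the limit was not always enough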
UCH37 inh = inhibitors of human deubiquitinating enzyme UCH37 | Q9Y5K5 | purified proteasome/UCH37, Ub-AMC cleavage fluorescence | inhibition, % (test concentration not listed) | 330,000 compounds, 0.33% hits | AID 588478;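 active means mean inhibition over replicate wells above about 20%, limit read from the data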;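 further: 0% = compound-free wells with enzyme and 100% = wells lacking proteasome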
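Assay system: Proteasome-bound UCH37. Buffer or medium: pH 7.4 Tris-HCl (50 mM) with ovalbumin, ATP-MgCl2, DTT. Incubation: 30 min preincubation with enzyme, 25 min cleavage at room temperature. Measured by: fluorescence, ex 355 nm, em 460 nm. Read-out basis: percent inhibition. Control set: wells without proteasome as full block, compound-free enzyme plus substrate as uninhibited.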
DAGLB inh = diacylglycerol lipase beta (human) inhibition | HEK293T DAGLB membrane lysate, EnzChek fluorogenic substrate | 340,000 compounds, 0.059% hits | inhibition, % at 5.17 µM | Q8NCG7; in the data active means inhibition above about 34%;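 further: 0% = enzyme with vehicle and 100% = wells lacking enzyme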
Target sequence (Q8NCG7 whole entry, looked up): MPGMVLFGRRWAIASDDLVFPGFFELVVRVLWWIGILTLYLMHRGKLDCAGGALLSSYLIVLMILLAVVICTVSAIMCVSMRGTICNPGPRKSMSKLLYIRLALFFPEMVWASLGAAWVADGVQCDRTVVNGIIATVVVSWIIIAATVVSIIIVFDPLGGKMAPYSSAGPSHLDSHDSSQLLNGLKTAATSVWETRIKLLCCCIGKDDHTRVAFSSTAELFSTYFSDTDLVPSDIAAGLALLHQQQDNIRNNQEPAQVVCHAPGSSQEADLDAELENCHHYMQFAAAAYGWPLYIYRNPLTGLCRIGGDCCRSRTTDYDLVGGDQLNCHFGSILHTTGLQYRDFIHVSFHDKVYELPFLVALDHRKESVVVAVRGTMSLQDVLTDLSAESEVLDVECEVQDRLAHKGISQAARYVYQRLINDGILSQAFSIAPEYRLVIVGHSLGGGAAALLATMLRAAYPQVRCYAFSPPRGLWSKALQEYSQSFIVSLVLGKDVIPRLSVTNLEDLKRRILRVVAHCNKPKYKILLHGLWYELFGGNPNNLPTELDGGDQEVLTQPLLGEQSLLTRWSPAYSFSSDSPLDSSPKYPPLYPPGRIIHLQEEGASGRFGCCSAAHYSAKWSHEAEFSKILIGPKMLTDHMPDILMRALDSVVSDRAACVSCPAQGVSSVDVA
CTSL1 counter = blocks F. hepatica cathepsin L1 in PFM18AAP counter-screen; 300,000 compounds, 0.49% hits; inhibition, % at 5.96 µM; recombinant F. hepatica cathepsin L1, Z-Leu-Arg-MCA fluorescence;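 active means inhibition above the mean of all tested compounds plus 3 SD, set per screening campaign, cut at about 17% in these data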;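 further: 0% = plate median of test compound wells and 100% = 1 µM Z-Phe-Ala-diazomethylketone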
* = called active by the depositor; i = inactive; x = no result shown.

SMILES	MT1-MMP act inh	NRP1-CendR mod	UCH37 inh	DAGLB inh	CTSL1 counter
Cn1nccc1C(=O)N1CCN(C23CC4CC(CC(C4)C2)C3)CC1	-2	31*	-1	-1	0
O=c1oc2c(-c3cccc(F)c3)cc(O)cc2s1	-7	33*	5	-3	-1
Cc1nn(C(=O)CN2C(=O)c3ccccc3C2=O)c(C)c1Br	6	17	28*	1	6
Cc1ccc(N2CCN(N=Cc3cccnc3)CC2)cc1	x	x	5	x	x
Cc1cc(C(=O)c2cnc(N=CN(C)C)s2)c(F)cc1Cl	x	x	-1	x	x
NC(=NOCc1cccc([N+](=O)[O-])c1)c1nonc1N	x	x	2	x	x
Cc1ccccc1N(CC(=O)NN=Cc1ccc(F)cc1)C(=O)c1ccccc1	x	x	5	x	x
COc1ccc(S(=O)(=O)NCCC(=O)NCc2ccc(F)cc2)cc1	-1	-1	4	1	-6
O=C(Cc1csc(NC(=O)Nc2ccc(Cl)cc2)n1)NCc1cccnc1	6	34*	3	1	0
CCN(CC)C(=O)c1sc(NC(=O)c2c(OC)cccc2OC)c(C#N)c1C	-2	-21	29*	6	0
O=C(CC1C(=O)NCCN1Cc1cccc(C(F)(F)F)c1)NCCc1cnccn1 (stereo not drawn)	-2	21*	-2	0	-5
Cc1ccc2nc(N3CCN(C)CC3)c(C=O)c(=O)n2c1	-3	22*	-3	-2	-2
CC(=O)c1ccc(Nc2ccc([N+](=O)[O-])c3nonc23)cc1	-23	-75	8	9	4
COc1ccc(C(c2oc(CO)cc(=O)c2O)c2oc(CO)cc(=O)c2O)cc1OC	-2	1	3	-4	0
CC(=NNC(=O)c1ccccc1-n1cccc1)C1CC1	x	x	5	x	x
Fc1ccc(C=Nn2cnn(Cc3ccccc3Cl)c2=S)cc1	x	x	3	x	x
CN1CCCc2cc3c(C(F)(F)F)cc(=O)oc3nc21	-14	38*	i	-10	-1
Cc1ccc(S(=O)(=O)N(C)Cc2ccc(C(=O)NN=C3CCCC(=O)C3)cc2)cc1	x	x	3	x	x
CC(=O)N1N=C(c2ccc(Cl)cc2)CC1c1ccco1 (stereo not drawn)	-4	0	3	1	0
CC(=NNC(=O)c1ccc(-c2ccccc2)cc1)c1cccc(N)c1	x	x	1	x	x
CCOC(=O)N1CCN(C(=O)CCN2C(=O)/C(=C\c3ccc(OC)c(OC)c3)SC2=S)CC1	-5	-12	x	2	x
CN(C)C(=O)CSc1nnc2sc3ccccc3n12	-1	-1	7	-3	-2
COc1ccc(/C=C/C(=O)N(C)Cc2cccs2)cc1S(=O)(=O)N1CCOCC1	2	35*	2	1	0
COc1ccc(S(=O)(=O)N2CCCC(C(=O)N3CCOCC3)C2)cc1Cl (stereo not drawn)	-2	1	4	-3	5
CC(=O)C1=C(O)C(=O)N(CCN(C)C)C1c1ccc(Cl)cc1 (stereo not drawn)	1	0	24*	0	x
SMILES	MT1-MMP act inh	NRP1-CendR mod	UCH37 inh	DAGLB inh	CTSL1 counter
COc1ccc(C=NN=Cc2ccc(OC)c(O)c2)cc1O	x	x	6	x	x
O=C1CCCC2=C1C(c1ccc(Cl)cc1)n1c(sc(=Cc3ccc4ccncc4c3)c1=O)=N2 (stereo not drawn)	x	x	-3	x	x
COc1ccc2c(c1O)C(=O)c1ccccc1C2=O	x	x	x	x	-2
CCc1ccc(NC(=O)CCn2nc(C)c(S(=O)(=O)N3CCCCC3)c2C)cc1	-2	24*	0	1	1
O=C(Nc1ccc2c(c1)Cc1ccccc1-2)c1cccnc1	0	20*	0	-2	-2
COC(=O)c1ccc(N2CCOCC2)c(NC(=O)c2cccnc2)c1	-5	26*	0	2	2
O=C(CSC1CN(C(c2ccccc2)c2ccccc2)C1)NN=Cc1ccc(Cl)cc1Cl	x	x	2	x	x
COc1cccc(CN2CCNC(=O)C2CC(=O)NC2CCCCC2)c1OC (stereo not drawn)	-4	4	x	2	3
CCOC(=O)c1c(-c2cccc([N+](=O)[O-])c2)csc1NC(=O)CCCOc1ccccc1OC	-1	33*	1	-17	x
O=C(CSc1nc(-c2ccccc2Cl)ns1)c1ccc(Cl)cc1	4	5	1	-24	4
CCOC(=O)C1=CCN(S(=O)(=O)c2ccc(C)cc2)C1c1ccc(C(C)C)cc1 (stereo not drawn)	-5	28*	x	x	x
